According to ChEMBL document CHEMBL5608261, “Pharmacophore Establishment and Optimization of Saturated 1,6-Naphthyridine-Fused Quinazolinones that Inhibit Meningoencephalitis-Causing Naegleria fowleri” (J Med Chem, 2024):
In brackets after ≈: the same amount, converted by molar mass. Activity calls are given as the source filed them. The calls are words filed in the database; no cut-off is given here.

Tests used:
[1] = Metabolic stability in CD-1 mouse liver microsomes assessed as half-life incubated for 60 mins by LC-MS/MS analysis; type: ADME, Microsome; conditions: 1 h
Outline: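 Half-life measured in CD-1 mouse liver microsomes with NADPH over a 60 min exposure.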

Naegleria fowleri [2] = assay: Anti-ameobic activity against Naegleria fowleri Nf69 (ATCC 30215) trophozoites assessed as inhibition of amoeba growth incubated for 48 hrs by CellTiter-Glo assay; type: functional, organism-based; conditions: Naegleria fowleri, Nf69 (ATCC 30215), 48 h
Outline: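 Axenic Nf69 trophozoites were seeded at 1 × 10^4 cells/mL in Nelson's complete medium with 10% heat-inactivated FBS. Compound was added at 20 to 0.375 μM (lower ranges for very potent compounds), with vehicle controls, for 48 h at 37 °C and 5% CO2. CellTiter-Glo luminescence gave % growth inhibition versus controls, and triplicate means were fitted to dose–response curves for EC50.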

[3] = Drug concentration in female CD-1 mouse plasma at 11 mg/kg, iv measured after 4 hrs by LC-MS/MS analysis; type: ADME, organism-based
Outline: (§1)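 Female CD-1 mice (n = 3/group) received one bolus of 11 mg/kg (actual dose; 10 mg/kg intended) IV or PO. Plasma was sampled at six time points over 12 h, and brain homogenate was taken at the 12 h end point. […] Mean ± SD.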

[4] = Drug concentration in female CD-1 mouse plasma at 11 mg/kg, po measured after 8 hrs by LC-MS/MS analysis; type: ADME, organism-based; outline: as §1
[5] = Half-life in female CD-1 mouse at 11 mg/kg, po measured after 12 hrs by LC-MS/MS analysis; type: ADME, organism-based; conditions: in vivo; outline: as §1
[6] = Drug concentration in female CD-1 mouse brain at 44 mg/kg, ip measured after 4 hrs by LC-MS/MS analysis; type: ADME, organism-based; conditions: read-out: Ct
Outline: (§2)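 Female CD-1 mice (n = 3/group) received one intraperitoneal bolus of 44 mg/kg (actual dose; 50 mg/kg intended). Plasma was sampled at 2 and 4 h and brain homogenate at 4 h. Brain-to-plasma ratio = brain over plasma concentration at 4 h. Mean ± SD.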

[7] = AUCinfinity in female CD-1 mouse at 11 mg/kg, iv measured after 12 hrs by LC-MS/MS analysis; type: ADME, organism-based; conditions: in vivo; outline: as §1
[8] = Drug concentration in female CD-1 mouse plasma at 11 mg/kg, po measured after 0.5 hrs by LC-MS/MS analysis; type: ADME, organism-based; outline: as §1
[9] = Drug concentration in female CD-1 mouse plasma at 11 mg/kg, iv measured after 2 hrs by LC-MS/MS analysis; type: ADME, organism-based; outline: as §1
[10] = AUCinfinity in female CD-1 mouse at 11 mg/kg, po measured after 12 hrs by LC-MS/MS analysis; type: ADME, organism-based; conditions: in vivo; outline: as §1
[11] = Drug concentration in female CD-1 mouse brain at 11 mg/kg, iv measured after 12 hrs by LC-MS/MS analysis; type: ADME, organism-based; conditions: read-out: Ct; outline: as §1
[12] = Drug concentration in female CD-1 mouse plasma at 11 mg/kg, po measured after 4 hrs by LC-MS/MS analysis; type: ADME, organism-based; outline: as §1
[13] = Kinetic solubility of compound at pH 7.4 incubated for 24 hrs by HPLC analysis; type: physicochemical; conditions: buffer, pH 7.4, read-out: Kinetic_solubility
SH-SY5Y = assay: Cytotoxicity against human SH-SY5Y cells assessed as reduction in cell viability incubated for 72 hrs by CellTiter-Glo assay; type: toxicity, cell-based; conditions: sh-sy5y, 72 h
Outline: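 SH-SY5Y cells at 2000 per well attached overnight at 37 °C. Compound from 20 mM DMSO stocks was added in triplicate as a dose series starting at 20 μM, with doxorubicin as positive control.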

[14] = Drug concentration in female CD-1 mouse plasma at 11 mg/kg, po measured after 2 hrs by LC-MS/MS analysis; type: ADME, organism-based; outline: as §1
[15] = Half-life in female CD-1 mouse at 11 mg/kg, iv measured after 12 hrs by LC-MS/MS analysis; type: ADME, organism-based; conditions: in vivo; outline: as §1
[16] = Protein binding in CD-1 mouse plasma incubated for 4 hrs by equilibrium dialysis based LC-MS/MS analysis; type: ADME, cell-free; conditions: mouse, 4 h
[17] = Drug concentration in female CD-1 mouse brain at 11 mg/kg, po measured after 12 hrs by LC-MS/MS analysis; type: ADME, organism-based; conditions: read-out: Ct; outline: as §1
[18] = Ratio of drug concentration in female CD-1 mouse brain to plasma at 44 mg/kg, ip measured after 4 hrs by LC-MS/MS analysis; type: ADME, organism-based; outline: as §2
[19] = Volume of distribution in female CD-1 mouse at 11 mg/kg, iv measured after 12 hrs by LC-MS/MS analysis; type: ADME, organism-based; conditions: in vivo; outline: as §1
[20] = Oral bioavailability in female CD-1 mouse at 11 mg/kg measured after 12 hrs by LC-MS/MS analysis; type: ADME, organism-based; conditions: in vivo; outline: as §1
Naegleria fowleri [21] = assay: Anti-ameobic activity against Naegleria fowleri TY (ATCC 30107) trophozoites assessed as inhibition of amoeba growth incubated for 48 hrs by CellTiter-Glo assay; type: functional, organism-based
Outline: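 TY strain (ATCC 30107) trophozoites, seeded at 1 × 10^4 cells/mL, were exposed 48 h (37 °C, 5% CO2) to vehicle or compound, with concentrations initially 20 to 0.375 μM. CellTiter-Glo luminescence gave % growth inhibition versus controls. EC50 was fit from triplicate runs (n = 3, ± SEM).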

Naegleria fowleri [22] = assay: Anti-ameobic activity against Naegleria fowleri Nf69 (ATCC 30215) trophozoites infected in female CD-1 mouse model assessed as median survival day at 11 mg/kg, ip pre-infected for 48 hrs from day 0 followed by twice daily compound administration from day 2 to day 6 and measured on day 14 post-infection (reference value: 5.4 day ); type: functional; conditions: time 13 day
Outline: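 Female CD-1 mice (n = 6/group) were infected intranasally with Nf69 trophozoites on day 0. After a 48 h establishment period, they received IP dosing at 11 mg/kg twice daily for 5 days. Infected controls received vehicle only. The study lasted 14 days, with Kaplan–Meier survival, and the brains of survivors were cultured for viable amoeba.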

[23] = Drug concentration in female CD-1 mouse plasma at 11 mg/kg, iv measured after 12 hrs by LC-MS/MS analysis; type: ADME, organism-based; outline: as §1
[24] = Drug concentration in female CD-1 mouse plasma at 11 mg/kg, iv measured after 8 hrs by LC-MS/MS analysis; type: ADME, organism-based; outline: as §1
[25] = Drug concentration in CD-1 mouse brain infected with Naegleria fowleri Nf69 (ATCC 30215) trophozoites assessed as adverse effect at 50 mg/kg, ip pre-infected for 48 hrs from day 0 followed by single bolus compound administration from day 2 to day 6 and measured on day 14 post-infection; type: ADME, organism-based; conditions: time 13 day, read-out: Ct
[26] = Selectivity index, ratio of CC50 for cytotoxicity against human SH-SY5Y cells to EC50 for anti-amoebic activity against Naegleria fowleri Nf69 (ATCC 30215) assessed as inhibition of amoeba growth; type: toxicity, cell-based; conditions: SH-SY5Y cells, read-out: Ratio CC50/EC50
[27] = Drug concentration in female CD-1 mouse plasma at 44 mg/kg, ip measured after 2 hrs by LC-MS/MS analysis; type: ADME, organism-based; outline: as §2
[28] = Drug concentration in female CD-1 mouse plasma at 11 mg/kg, iv measured after 0.5 hrs by LC-MS/MS analysis; type: ADME, organism-based; outline: as §1
[29] = Toxicity in female CD-1 mouse infected with Naegleria fowleri Nf69 (ATCC 30215) trophozoites assessed as adverse effect at 50 mg/kg, ip pre-infected for 48 hrs from day 0 followed by single bolus compound administration from day 2 to day 6 and measured on day 14 post-infection; type: organism-based; conditions: in vivo, 312 h, time 13 day
Naegleria fowleri [30] = assay: Anti-ameobic activity against Naegleria fowleri Nf69 (ATCC 30215) trophozoites infected in female CD-1 mouse model assessed as reduction in infection at 11 mg/kg, ip pre-infected for 48 hrs from day 0 followed by twice daily compound administration from day 2 to day 6 and […]; type: functional, organism-based; conditions: time 6.0 day
[31] = Metabolic stability in human liver microsomes assessed as half-life; type: ADME, Microsome
[32] = Drug concentration in female CD-1 mouse plasma at 11 mg/kg, po measured after 12 hrs by LC-MS/MS analysis; type: ADME, organism-based; outline: as §1

COc1cc2nc3n(c(=O)c2cc1Cl)CC[C@H]1[C@H]3CCCN1CC1COC1
t1/2 [1]: 0.803 h | EC50 (Naegleria fowleri [2]): 0.012 µM | concentration at 4 h [3]: 0.281 µg/mL | concentration at 8 h [4]: 0.0211 µg/mL | t1/2 [5]: 1.1 h | concentration at 4 h [6]: 9090 ng/g | AUC [7]: 5.01 µg·h/mL | concentration at 0.5 h [8]: 0.469 µg/mL | concentration at 2 h [9]: 0.882 µg/mL | AUC [10]: 1.92 µg·h/mL | concentration at 12 h [11]: 13.3 ng/g | concentration at 4 h [12]: 0.254 µg/mL | solubility kinetic at 24 h [13]: 23.9 µM (≈ 9.32 µg/mL) | CC50 (SH-SY5Y): 2.3 µM | concentration at 2 h [14]: 0.459 µg/mL | t1/2 [15]: 1 h | PPB [16]: 74% | concentration at 12 h [17]: 10.4 ng/g | BPR [18]: 4.7 | Vd [19]: 3.7 L/kg | F [20]: 38% | EC50 (Naegleria fowleri [21]): 0.014 µM | MSD (Naegleria fowleri [22]): 6.1 days | concentration at 12 h [23]: 0.0026 µg/mL | concentration at 8 h [24]: 0.0181 µg/mL | concentration at 312 h [25]: ~20 µM | selectivity ratio [26]: 192 | concentration at 2 h [27]: 3.85 µg/mL | concentration at 0.5 h [28]: 2.11 µg/mL | Activity [29]: Non-Toxic | Activity (Naegleria fowleri [30]): inactive | t1/2 [31]: 1.54 h | concentration at 12 h [32]: 0.002 µg/mL
